Source: PubChem BioAssay (several laboratories)
Compounds with a hit are over-represented: about 2.1% of the library has one in this group of screens.
RanGTP-Imp inh = inhibitors of RanGTP-importin-beta interaction, primary screen, biochemical, FRET, CFP-Ran, YFP-importin-beta, homogeneous. Ran GTPase (GTP-bound) - importin-beta complex. cell-free CFP-Ran/YFP-importin-beta FRET ratio. AID 2216, 2009. actives 1.1% (n = 300,000). inhibition, % (test concentration not listed);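 active = more than half of the replicate wells show a fall in the fluorescence ratio signal beyond about 16%, limit read from the data, passing the limit was not always enough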;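 also: 0% = DMSO wells and 100% = Ran loaded with GDP instead of GTP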
FAS TE block = FAS thioesterase domain inhibitors, primary screen, biochemical, fluorescence intensity, uHTS. Fatty acid synthase (Homo sapiens), P49327. recombinant FAS-TE, OMFH fluorogenic substrate, fluorescence endpoint. inhibition, % at 15 µM. actives 0.67% (n = 360,000). AID 602261, 2012;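 active = compounds whose normalised, plate-corrected inhibition of enzyme fluorescence in the single-dose primary screen is 50% or more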;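 also: 0% = DMSO with enzyme and 100% = substrate without enzyme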
Runt-CBFb FRET = inhibitors of RUNX1 Runt–CBFb binding, primary screen, biochemical, FRET, Cerulean-Runt, Venus-CBFb, uHTS; Cerulean-Runt/Venus-CBFb FRET ratio 530/480, 1 h; AID 1496, 2009; actives 0.46% (n = 220,000); Runt-related transcription factor 1 (Homo sapiens) + Core-binding factor subunit beta …; inhibition, % at 20 µM;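 active = inhibition over about 50% at 20 µM in the single-dose screen, limit read from the data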;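 also: 0% = DMSO wells and 100% = excess unlabeled CBFb competitor control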
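Assay system: Cerulean-Runt domain fusion protein, energy donor; Signal: fluorescence energy transfer, 422 nm excitation, 530/480 nm emission; Timing: 1 h compound exposure, room temperature; Control set: unlabeled CBFb; Medium: Tris buffer pH 7.5 with salts and BSA; Compound: single test concentration of 20 µM, 1% DMSO final; Probe or stimulus: Venus-CBFb 100 nM.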
Runt-SMMHC FRET = inhibitors of RUNX1 Runt–CBFb-SMMHC binding, primary screen, biochemical, FRET, Cerulean-Runt, Venus-CBFb-SMMHC, uHTS; Runt-related transcription factor 1 (Homo sapiens) + Core-binding factor subunit beta …; Cerulean-Runt/Venus-CBFb-SMMHC FRET ratio 530/480, 1 h; inhibition, % at 20 µM; actives 0.74% (n = 220,000); AID 1434, 2008;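 active = mean inhibition across duplicate retests at 20 µM reaching about 50%, limit read from the data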;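 also: 0% = DMSO wells and 100% = wells with excess untagged CBFb-SMMHC; inhibitors lower the FRET ratio by blocking Runt binding to CBFb-SMMHC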
m-calpain inh = inhibitors of pig calpain II, primary screen, biochemical, fluorogenic peptide substrate, 1536-well | inhibition, % at 16 µM | actives 0.37% (n = 220,000) | AID 1236, 2008 | purified calpain II, 30 min;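 active = inhibition above about 50%, limit read from the data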
FAS-TE inh conf = FAS thioesterase domain inhibitors, confirmation, biochemical, fluorescence intensity, single concentration; inhibition, % at 15 µM; recombinant FAS-TE, OMFH fluorogenic substrate; shares compounds with FAS TE block; actives 45% (n = 2,300);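 active = compounds inhibiting the enzyme by at least 50% at 15 µM in any one of the replicates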;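 also: 0% = enzyme with DMSO only and 100% = wells lacking enzyme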
The depositor's hits bear a star; ? = inconclusive; . = not tested or not shown.

SMILES | RanGTP-Imp inh | FAS TE block | Runt-CBFb FRET | Runt-SMMHC FRET | m-calpain inh | FAS-TE inh conf
CN(C)CCCNC(=O)C[C@H]1C[C@H](C(=O)N2CCOCC2)[C@@]2(CCC3CCCC3)c3[nH]c4cc(-c5ccco5)ccc4c3CCN2C1=O | . | 70* | . | . | . | 78*
CN(C)CCCN1C(=O)C(=O)/C(=C(/O)c2ccccc2)C1c1ccccn1 (stereo unspecified) | . | . | 0 | -1 | . | .
O=C1NC(Cc2ccccc2)c2nc3cc(F)ccc3c(=O)n2-c2cc3ccccc3cc21 (stereo unspecified) | . | 92* | . | . | . | 34
CC(=O)c1cccc(NC(=O)C(C)OC(=O)CCCN=C2NS(=O)(=O)c3ccccc32)c1 (stereo unspecified) | -5 | -6 | . | . | . | .
CC(C)Oc1ccc(S(=O)(=O)N2CCOCC2)cc1NC(=O)c1nn(C)c(=O)c2ccccc12 | . | 67* | . | . | . | 26
COc1ccc(C2=C(C=Nc3c(C)n(C)n(-c4ccccc4)c3=O)C(c3ccccc3C)c3ccccc3O2)cc1OC (stereo unspecified) | 2 | 84* | -9 | -6 | -87 | 28
CN1CCc2c(sc(N)c2C(=O)c2ccc(Cl)cc2)C1 | 11 | -15 | . | . | . | .
CCOC1=C2CN(S(=O)(=O)c3ccc(C)cc3)[C@@H](c3cccc4ccccc34)C[C@H]2[C@H]2C(=O)N(c3ccccc3)C(=O)[C@H]2C1 | . | 88* | . | . | . | 6
O=C(NC(C(=O)N/N=C/c1ccccc1)c1n[nH]c(=O)c2ccccc12)c1ccccc1 (stereo unspecified) | -5 | 8 | 0 | 1 | -54 | .
COc1cc(NC(=O)c2n[nH]c(=O)c3ccccc23)cc(OC)c1 | -8 | -5 | 0 | 3 | -34 | .
C=CCOc1c(OC)cc(/C=N/Nc2cccc(C(=O)O)c2)c(Br)c1Br | -2 | 70* | -3 | 3 | 18 | 84*
CCOC(=O)c1ccc(-c2c(-c3ccc(OC)cc3)oc(=O)c3cc(OC)c(OC)cc23)cc1F | . | 58* | . | . | . | 6
CC(OC(=O)CNC(=O)c1ccc2ccccc2c1)C(=O)NC1CCCCC1C (stereo unspecified) | 1 | 5 | . | . | . | .
Cn1ccnc1C(O)c1ccccc1 (stereo unspecified) | 6 | -4 | 2 | 1 | -26 | .
O=C(c1cccc(NS(=O)(=O)c2ccc(F)c(F)c2)c1)N1CCN(C(c2ccccc2)c2ccccc2)CC1 | 2 | 90* | 1 | -3 | -40 | 45
COc1ccc(CN(C(=O)c2snc(C(N)=O)c2N)C(C(=O)NC(C)(C)C)c2ccco2)cc1 (stereo unspecified) | ? | 4 | -5 | 2 | -107 | .
CCc1ccc2c(CN3CCN(S(=O)(=O)c4ccc5c(c4)OCCO5)CC3)cc(=O)oc2c1 | 4 | 16 | -3 | -2 | -199 | .
CC(=O)c1c(C)[nH]c(C(=O)OCC(=O)c2ccc(Br)cc2)c1C | . | 14 | . | . | . | .
O=C1c2cccc3c(N4CCOCC4)c([N+](=O)[O-])cc(c23)C(=O)N1c1cccc2ccccc12 | -2 | 77* | -4 | -5 | -28 | 25
C[C@@]12C(=O)N(Cc3ccc(F)cc3)CC(=O)N1[C@H]1c3cc(Cl)ccc3OC[C@@H]1[C@@H]2c1ccccc1 | . | 84* | . | . | . | 37
COc1ccc(NC(=S)N2CCN(c3ccc4c(c3)C3CCN(C(=O)OCc5ccccc5)C4C3)CC2)c(OC)c1 (stereo unspecified) | . | 57* | . | . | . | 11
COc1cccc(NC(=S)N2CCc3cc(OC)c(OC)cc3C2COc2ccc3c(C)cc(=O)oc3c2)c1 (stereo unspecified) | 0 | 58* | 5 | 2 | -65 | 7
O=C1CC2(CCN(C(=O)c3cccc(F)c3)CC2)Oc2ccccc21 | 2 | -7 | . | . | . | .
CC(NC(=O)c1cc([N+](=O)[O-])cc([N+](=O)[O-])c1)c1ccc(-n2ccnc2)cc1 (stereo unspecified) | -4 | 59* | . | . | . | 72*
CCN1CCc2nc(NC(=O)c3ccc(S(=O)(=O)N(C)C)cc3)sc2C1 | -2 | -6 | 2 | 3 | 16 | .
